High-throughput results from PubChem BioAssay.
A selection: hits, their analogues and other compounds. The true share with any hit is near 2.5%.
NLRP3 yeast inh = blocks the NALP3 inflammasome reconstituted in yeast; Yeast reconstituted NLRP3/ASC/caspase-1, beta-gal luminescence, 24 h; inhibition, % at 10 µM; hit rate 0.39% among 330,000;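 active = inhibition of 50% or more; inactive = inhibition below 50%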
MC4R barr agon = agonists of human melanocortin 4 receptor (MC4R) beta-arrestin. U2OS MC4R beta-arrestin complementation, luminescence; percent of melanotan II response, DMSO zero. activation, % at 8.9 µM. P32245. hit rate 0.98% among 360,000. AID 540308;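 active = activation above a per-plate cutoff, the mean activation of sample wells on that plate plus 3 SD, cut at about 8% in these data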
MC4R antagonist = blocks human MC4R cAMP signaling | P32245 | MC4R-expressing cells, MTII-stimulated cAMP, LANCE TR-FRET | inhibition, % at 6.5 µM | hit rate 0.48% among 360,000 | AID 540295;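 active = inhibition above its plate's cutoff, the mean of tested wells on that plate plus 3 SD, cut at about 29% in these data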
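Assay system: U2OS-MC4R stable cell line; Also added: Melanotan II; Technique: Eu-cAMP/anti-cAMP TR-FRET, emission 671 nm; Times: 30-min compound, 1-h challenge, 1-h detection, room temperature.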
Tb MetRS inh = blocks T. brucei methionyl-tRNA synthetase activity. purified T. brucei MetRS, ATP depletion, Kinase-Glo luminescence. AID 624268. hit rate 0.4% among 360,000. inhibition, % at 11.9 µM;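 active = inhibition above a per-plate cutoff of the control wells' mean inhibition plus 3 SD, cut at about 5.5% in these data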
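Dosing: 11.9 µM single point; system: parasite MetRS enzyme; technique: luminescence of leftover ATP; times: 15 min enzyme-compound preincubation, 2 h reaction, 10 min detection, 25 °C; replicates: each compound tested once; read-out basis: percent inhibition relative to median high and low control wells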
A1 inh = inhibitors of the anti-apoptotic protein A1, read as caspase activation; MEF A1-2A-BIM cells, Caspase-Glo 3/7 luminescence, 3 h; percent of clofoctol response, vehicle zero; caspase activation, % (test concentration not listed); hit rate 0.066% among 330,000; AID 2462;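 active = over half of replicate activation scores above 10%, or exactly half above 10 with the replicate mean above 10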
NALP1 inh = inhibitors of NALP1 inflammasome in yeast | S. cerevisiae NALP1/ASC/caspase-1 growth, X-gal OD620, 72 h | inhibition, % at 10 µM | hit rate 0.61% among 280,000 | AID 2071; in the data active = inhibition mostly above about 24%, no sharp cut-off; inactive = mostly below about 32%
cAMP nonselect = nonselective cAMP signaling inhibitor, MC4R antagonist counter-screen. shares compounds with MC4R antagonist. parental U2OS, forskolin cAMP, LANCE TR-FRET. inhibition, % at 6.5 µM. hit rate 26% among 1,600. AID 602193;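 active = mean inhibition over triplicates above the low-control well mean plus 3 SD, set per campaign, cut at about 13% in these data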;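 note: signal is single emission at 671 nm which falls as cellular cAMP rises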
MC4R antag conf = human MC4R cAMP antagonism confirmation; MC4R-expressing cells, MTII-stimulated cAMP, TR-FRET; shares compounds with MC4R antagonist; hit rate 27% among 1,600; inhibition, % at 6.5 µM; AID 602195; in the data active = inhibition above about 29%
Of the large screens only hits and unclear results are named; the others gave an inactive call (follow-up assays come after a bar, where shown).

O=C(CN1C(=O)C2CC=CCC2C1=O)Nc1nnc(C2CC2)s1 (stereo not drawn)	none (no result: NALP1 inh)
COc1cccc(C(=O)c2cc3cc(Cl)ccc3[nH]2)c1	none
CC(C)Oc1cccc(C(=O)NC(=S)Nc2ccc(Cl)c(C(=O)O)c2)c1	none
Cc1cccc2c1NC(=O)/C2=C\C(=O)c1cccs1	MC4R antagonist 30.3 | cAMP nonselect inactive | MC4R antag conf inactive
CN(C(=O)COC(=O)c1cnc(Cl)c(Cl)c1)C1CCCCC1	MC4R antagonist 39.5 (no result: NALP1 inh) | cAMP nonselect 21.6 | MC4R antag conf 39.3
